Experimental data from different studies.
Protocols differ between the studies behind these lines.
Target: Casein kinase I isoform gamma-1 (CSNK1G1, Homo sapiens, UniProt Q9HCP0)

CN(c1nccc(-c2cnn3ncccc23)n1)C1CC1  remaining binding (binding; 1 µM): 100%
NS(=O)(=O)c1cc(NC(=O)Cc2ccccc2)ccc1Oc1cccc(Cl)c1  remaining binding (cell-free assay; competition with immobilised ligand; 1 µM): 89%
CN(C)c1nccc(-c2cnc3ncccn23)n1  remaining binding (binding; 1 µM): 81%
CC(=O)c1c(NS(C)(=O)=O)c2cc(-c3ccc(Cl)cc3)c(-c3ccc(Cl)cc3Cl)nc2n(C)c1=O  remaining binding (cell-free assay; competition with immobilised ligand; 1 µM): 92%
FC(F)(F)Oc1cccc(-c2cnc3ccc(-c4ccncc4)nn23)c1  remaining binding (cell-free assay; competition with immobilised ligand; 5 µM): 67%
CN(C)c1ncnc(-c2ccc3nc(Nc4cc(CN5CCN(C(=O)CC(F)(F)F)CC5)ccn4)[nH]c3c2)c1Cl  remaining binding (cell-free assay; competition with immobilised ligand; 1 µM): 76%
CN(CCCC(F)(F)F)c1nccc(-c2cnn3ncccc23)n1  remaining binding (binding; 1 µM): 100%
O=C(c1ccc(Nc2ncc(Cl)c(-c3cc4ccccc4s3)n2)cc1)N1CCC(N2CCCC2)CC1  remaining binding (binding; competition with immobilised ligand; 1 µM): 80%
N[C@@H]1CCN(c2nccc(-c3cnn4ncccc34)n2)C1  remaining binding (binding; 1 µM): 100%
O=C(NS(=O)(=O)c1ccc(NCC2CCOCC2)c([N+](=O)[O-])c1)c1ccc(N2CCN(Cc3ccc(C(F)(F)F)cc3-c3ccc(Cl)cc3)CC2)cc1Oc1cnc2[nH]ccc2c1  remaining binding (cell-free assay; competition with immobilised ligand; 1 µM): 95%
COc1cnc(Nc2cccc(S(N)(=O)=O)c2)nc1N1CCN(c2ccccc2)CC1  remaining binding (binding; competition with immobilised ligand; 1 µM): 100%
COc1ncc2cc3ccccc3nc2c1C#N  remaining binding (cell-free assay; competition with immobilised ligand; 5 µM): 100%
C[C@@H]1CCN(c2nccc(-c3cnn4ncccc34)n2)C1  remaining binding (binding; 1 µM): 87%
c1cncc(-c2cccc(Nc3nccc(NC4CCCCC4)n3)c2)c1  remaining binding (binding; competition with immobilised ligand; 10 µM): 89%
O=C(NCCCN1CCOCC1)c1ccc(Nc2ncc(Cl)c(-c3ccc(Cl)s3)n2)cc1  remaining binding (binding; competition with immobilised ligand; 1 µM): 88%
CCCCN(CCCC)C(=O)CN1C[C@H](c2cc(OC)c3c(c2)OCO3)[C@@H](C(=O)O)[C@@H]1CC(C)(C)CCC  remaining binding (cell-free assay; competition with immobilised ligand; 1 µM): 100%
O=C(Nc1c[nH]nc1C(=O)NC1CCNCC1)c1cc(F)cc(F)c1  remaining binding (binding; competition with immobilised ligand; 1 µM): 89%
C[C@@H]1CN(c2cc(-c3n[nH]c4ccc(OC5(C)CC5)cc34)ncn2)C[C@H](C)O1  remaining binding (cell-free assay; competition with immobilised ligand; 0.1 µM): 100%
CNC(=O)[C@@H]1CC[C@@H](n2c(-c3ccc4cnccc4c3)nc3ccc(C(=O)NCc4cccc(C(N)=O)c4)cc32)C1  remaining binding (binding; competition with immobilised ligand; 1 µM): 100%
